# The list is not random: actives were taken first. Their share in the collection is about 3.1%.
# E-selectin induc = induces E-selectin expression in human endothelial cells; P16581; HUVEC E-selectin immunofluorescence imaging; normalized: neutral wells 0, TNF-alpha wells 100; activation, % at 7.58 µM; 0.37% of 260,000 active; AID 686992;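 active = mean E-selectin-positive cell signal at least 10% of the positive control, reached in at least 60% of replicates, without over 20% cell loss; inconclusive = no rule given, readout overlaps actives, possibly toxicity-flagged; inactive = the rest, including those meeting only one limit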
# Target sequence (P16581 whole entry, looked up): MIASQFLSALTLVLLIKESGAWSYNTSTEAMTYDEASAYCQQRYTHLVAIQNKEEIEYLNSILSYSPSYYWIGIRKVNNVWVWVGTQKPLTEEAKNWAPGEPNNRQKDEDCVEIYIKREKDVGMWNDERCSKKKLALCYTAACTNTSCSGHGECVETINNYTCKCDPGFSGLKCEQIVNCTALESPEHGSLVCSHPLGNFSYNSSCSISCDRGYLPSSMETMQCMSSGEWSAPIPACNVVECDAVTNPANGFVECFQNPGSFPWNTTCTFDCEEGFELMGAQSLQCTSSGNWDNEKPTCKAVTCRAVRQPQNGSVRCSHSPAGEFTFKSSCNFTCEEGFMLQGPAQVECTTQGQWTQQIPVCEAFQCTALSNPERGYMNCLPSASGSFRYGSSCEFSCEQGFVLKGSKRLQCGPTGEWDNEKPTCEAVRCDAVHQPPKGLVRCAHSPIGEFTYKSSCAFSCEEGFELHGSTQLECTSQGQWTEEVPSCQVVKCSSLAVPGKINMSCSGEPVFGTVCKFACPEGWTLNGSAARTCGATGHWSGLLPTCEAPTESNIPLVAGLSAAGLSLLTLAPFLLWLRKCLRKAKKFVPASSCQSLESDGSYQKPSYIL
#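 material = human umbilical vein endothelial cells (HUVEC), E-selectin induction | quantity = 3,000 cells/well | medium = EGM-2 growth medium on 0.1% gelatin-coated wells | technique = immunofluorescence imaging | read-out basis = % PE-positive cells | control set = TNF-alpha positive control, DMSO neutral control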
# Ecoli rRNA inh = inhibitors of bacterial rRNA selective over humanized ribosomes. E. coli WT GFP vs humanized-ribosome RFP mutants, fluorescence, 24 h; stronger effect = lower value; DMSO median 0, no signal -100. 1.6% of 350,000 active. GFP signal change (wild-type ribosome), % (concentration not given with the values). AID 720706;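 active = significant combined selectivity score with lowered wild-type GFP, culture density cut under 30%, mutant RFP and density less affected; inactive = any of these conditions unmet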
# Cneo AK release = Cryptococcus neoformans lysis via adenylate kinase release | AID 651654 | C. neoformans lysis, adenylate kinase release luminescence, 4 h; normalised: neutral wells 0, clomiphene wells 100 | 0.2% of 360,000 active | lysis activity, % at 15 µM;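 active = mean lysis activity across replicates of at least 80%, whatever share of replicates individually reach that level; inactive = mean lysis activity below 80%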
#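 Assay system: C. neoformans cells. Amount: yeast cell density of 5 × 10^6 cells/mL. Technique: AK luminescence. Buffer or medium: YPD. Times: static 4 h at 37 °C with compound, 1 h detection. Dosing: single-point compound dose. Read-out: lysis from increased AK signal.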
# miR122 inh = miR-122 inhibition in Huh7 cells; AID 602342; Huh7 miR-122 Renilla luciferase sensor, 48 h; neutral wells = 0, positive control = 100; 0.3% of 340,000 active; activation (reporter increase), % at 12.5 µM;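 active = mean replicate activation score at least 90 and every replicate individually at or above 90; inconclusive = only one of the two criteria met; inactive = neither criterion met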;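 also: higher luciferase means less miR-122 activity so hits act as miR-122 inhibitors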
# DENV2 CPE rescue = inhibitors of DENV2 cytopathic effect. DENV2-infected cells, cytopathic effect rescue, plate reader. CPE inhibition, % at 9.99 µM. 1.7% of 350,000 active; in the data active = CPE inhibition above about 20%, passing the limit was not always enough; inconclusive = no clear call, values can overlap the other calls; tested in BHK-21 cells;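 also: 0% = median of neutral control wells and 100% = median of positive control wells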
# Starred values were filed as active, the others as inactive; ? = inconclusive; · = not tested or not shown; [ ] = remark or other dose.
SMILES,E-selectin induc,Ecoli rRNA inh,Cneo AK release,miR122 inh,DENV2 CPE rescue
CCOC(=O)c1ccc(N(C(=O)c2ccco2)C(C(=O)NC2CCCCC2)c2ccncc2)cc1 (centres undefined),35*,4,0,-1,1
O=C(Nc1nc(-c2ccccc2)ns1)c1cccs1,·,-38*,20,15,-3
CCC(=O)N(C[C@@H]1N[C@H](CO)[C@@H]1c1ccc(C#C[C@@H](C)O)cc1)C1CCCCC1,·,0,·,·,·
O=C(C[C@@H]1CC[C@H]2[C@@H](COC[C@H](O)CN2CCc2ccccc2)O1)NCc1ccc(Oc2ccccc2)cc1,0,-6,-2,-13[16.7 µM],24*
COc1ccc(C(=O)Nc2ccc(CN3C(=O)[C@]4(O[C@H](CC(=O)N5Cc6ccccc6C[C@H]5CO)[C@@H]([Si](C)(C)c5ccc(OC)cc5)[C@@H]4C)c4ccccc43)cc2)cc1,·,·,2,·,0
CC(C)NC(=O)N(C)C[C@@H]1Oc2ccc(NS(C)(=O)=O)cc2C(=O)N(C)C[C@H]1C,·,1,·,·,·
COc1ccc(C#Cc2ccc([C@@H]3[C@@H](CO)N4C(=O)CN(C(=O)c5ccncc5)C[C@@H]34)cc2)cc1,0,-5,·,·,38*
C[C@@H]1CN([C@H](C)CO)C(=O)c2cc(NC(=O)Nc3cccc4ccccc34)ccc2O[C@@H]1CN(C)C(=O)Nc1ccc(F)cc1,0,-1,-3,-6[16.7 µM],25*
COCC(=O)N1[C@H](CO)[C@H]2c3ccccc3N(C(=O)c3cccc(OC)c3)C[C@H]21,-1,2,-2,25[16.7 µM],55*
COc1ccc(NC(=O)N(C)C[C@H]2Oc3ncc(C#CC(C)C)cc3C(=O)N([C@H](C)CO)C[C@H]2C)cc1,0,-4,0,12[16.7 µM],-8
CC(C)NC(=O)Nc1ccc2c(c1)CC(=O)N([C@H](C)CO)C[C@@H](C)[C@H](CN(C)Cc1ccc(C(=O)O)cc1)O2,-2,6,-1,-1[16.7 µM],?
COc1ccc2c3c(n(C)c2c1)[C@H](CO)NCC31CCN(Cc2ccc(F)cc2)CC1,·,-1,·,·,·
COc1cc(NS(=O)(=O)c2ccc(OC)c(C)c2C)c(OC)cc1Cl,·,·,3,272*,·
Cc1ccc(S(=O)(=O)Nc2c(C)ccc3nsnc23)cc1,·,·,0,138*,·
C[C@H](CO)N1C[C@H](C)[C@H](CN(C)S(C)(=O)=O)OCCCC[C@H](C)Oc2ccc(NS(=O)(=O)c3ccc(F)cc3)cc2C1=O,0,-4,-2,-3[16.7 µM],-3
CNC[C@@H]1OCCCC[C@H](C)Oc2ccc(NC(=O)c3ccncc3)cc2C(=O)N([C@@H](C)CO)C[C@H]1C,·,·,·,5[16.7 µM],·
C[C@@H]1CN([C@H](C)CO)C(=O)Cc2cc(NC(=O)c3ccncc3)ccc2O[C@@H]1CN(C)S(C)(=O)=O,15,5,4,-7[16.7 µM],9
O=C(c1ccccc1)N1CC[C@@H]2[C@H](CO)Nc3ccc(-c4ccc(F)cc4)cc3[C@@H]21,0,0,57,-7[16.7 µM],32*
Cc1ccc([C@@H]2CC=C(C(=O)O)[C@H](c3cccc(Cl)c3)N2S(=O)(=O)c2ccccc2C)cc1,0,-34,6,7,7
COc1ccc(CN(C)C[C@@H]2Oc3c(NC(=O)Nc4ccc(F)cc4)cccc3C(=O)N([C@@H](C)CO)C[C@H]2C)cc1,261*,-4,-1,29[16.7 µM],-1
C[C@H]1CN([C@@H](C)CO)C(=O)c2cc(NC(=O)Nc3cccc4ccccc34)ccc2O[C@H]1CN(C)C(=O)Nc1ccc(F)cc1,0,0,-2,-7[16.7 µM],-11
C[C@@H]1CCCCO[C@@H](CN(C)C(=O)NC2CCCCC2)[C@@H](C)CN([C@H](C)CO)C(=O)c2cc(NC(=O)Nc3ccc4c(c3)OCO4)ccc2O1,·,4,-2,2[16.7 µM],7
Cc1cccc(C)c1OCC(=O)NNC(=O)CCCn1c(=O)oc2ccccc21,0,-2,0,-8,45*
S=C(NCCc1cccc(Cl)c1)NC1CCCCC1,0,-56,88*,49,-7
CN(C)CCCNC(=O)[C@@H]1[C@@H](CO)[C@@H]2Cn3c(ccc(-c4ccccc4)c3=O)[C@@H]2N1C,0,2,2,-2[16.7 µM],-8
SMILES,E-selectin induc,Ecoli rRNA inh,Cneo AK release,miR122 inh,DENV2 CPE rescue
O=C(Nc1ccc(S(=O)(=O)Nc2ncccn2)cc1)c1nn(Cc2ccccc2)c(=O)c2ccccc12,0,6,7,16,-2
CC(=O)[C@@]1(O)CC[C@H]2[C@@H]3CCC4=CC(=O)CC[C@]4(C)[C@H]3CC[C@@]21C,0,·,-3,-4,-3
COc1ccccc1C(=O)N/C(=C\c1ccc(Br)cc1)C(=O)N1CCCC1,·,-40*,-1,9,1
CN(C)CCn1c2ccccc2c2nc3ccc([N+](=O)[O-])cc3cc21,-9,-32*,-1,-16,-11
Cc1noc(C)c1NC(=O)N(C)C[C@@H]1Oc2ncc(C#CCN(C)C)cc2C(=O)N([C@H](C)CO)C[C@@H]1C,0,4,-1,3[16.7 µM],-5
COc1cccc(NC(=O)C[C@@H]2CC[C@@H]3[C@@H](COc4ccc(NC(=O)C5CCCCC5)cc4C(=O)N3C)O2)c1,0,-2,-3,-5[16.7 µM],4
C[C@@H]1CCCCO[C@@H](CN(C)Cc2ccccc2)[C@@H](C)CN([C@@H](C)CO)C(=O)c2cc(NC(=O)CCCN(C)C)ccc2O1,0,2,2,2[16.7 µM],-7
C[C@H]1CN([C@@H](C)CO)S(=O)(=O)c2ccc(C3=CCCC3)cc2O[C@@H]1CN(C)C(=O)CC1CC1,0,0,45,25[16.7 µM],70*
O=S(=O)(c1ccccc1F)N1CCC(Oc2ccc(-n3cnnn3)cc2)CC1,·,-28*,-1,·,1
COc1ccc(CN2CC3(CCN(C(C)=O)CC3)c3c(n(C)c4cc(OC)ccc34)[C@H]2CO)cc1,·,2,·,·,·
C[C@H]1CN([C@@H](C)CO)C(=O)c2cccc(NC(=O)c3ccc(-c4nccs4)cc3)c2O[C@@H]1CN(C)Cc1ccc(Cl)c(Cl)c1,304*,-1,2,12[16.7 µM],7
Cc1ccc(C(=O)NCC(=O)Nc2ccncc2)cc1C,204*,9,3,·,3
c1ccc(CSc2ncnc3sccc23)cc1,·,-27*,2,·,-2
COc1ccc(S(=O)(=O)Nc2ccc3c(c2)C(=O)N([C@H](C)CO)C[C@H](C)[C@H](CN(C)C(=O)Nc2cccc4ccccc24)O3)cc1,9,1,-4,-19[16.7 µM],0
CO[C@H]1CN(C)C(=O)c2cc(NC(=O)Nc3c(C)noc3C)ccc2OC[C@H](C)N(C)C[C@@H]1C,0,0,-1,·,-3
C[C@@H]1CN(C)C(=O)Cc2cc(N(C)C)ccc2O[C@H]1CN(C)C,·,3,·,·,·
COc1ccc(C(C)NC(=O)c2ccccc2Cl)cc1OC (centres undefined),·,3,-1,0,64*
CC(Oc1ccc(S(=O)(=O)N2CCCC2)cc1[N+](=O)[O-])C(=O)N(C)c1ccccc1 (centres undefined),·,9,4,-13,0
O=C(N/N=C/c1ccncc1)c1ccc(-n2cccc2)cc1,-2,5,3,-8,10

# From PubChem
